Data set [1] in a line: Stability in 1:1 MeCN:0.2N aq. HCl assessed as percent remaining at 0.3 mM and 60 degC incubated for 24 hrs by LC/MS analysis. Particulars: for remaining at 24 h, 300 µM: 1:1 MeCN:0.2N aq; call rule not given here. HCl, read-out: Stability. It is filed as physicochemical. The method, boiled down:
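Compound in 1:1 CH3CN/0.2 N aqueous HCl with furan-2-carboxylic acid (1 eq) as internal standard, heated at 60 °C. Analysed by LC-MS at set time points. Degradation from UV peak area at 254 nm relative to the internal standard.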

In data set [2] the target is T1, CYP3A4 (Homo sapiens, UniProt P08684). Put plainly: Inhibition of CYP3A4 (unknown origin) at 50 uM using DBOMF as substrate measured for each min for 6 mins by fluorescence based assay relative to control. It is filed as ADME. The settings on record: probe DBOMF.
T1 sequence (P08684 whole entry): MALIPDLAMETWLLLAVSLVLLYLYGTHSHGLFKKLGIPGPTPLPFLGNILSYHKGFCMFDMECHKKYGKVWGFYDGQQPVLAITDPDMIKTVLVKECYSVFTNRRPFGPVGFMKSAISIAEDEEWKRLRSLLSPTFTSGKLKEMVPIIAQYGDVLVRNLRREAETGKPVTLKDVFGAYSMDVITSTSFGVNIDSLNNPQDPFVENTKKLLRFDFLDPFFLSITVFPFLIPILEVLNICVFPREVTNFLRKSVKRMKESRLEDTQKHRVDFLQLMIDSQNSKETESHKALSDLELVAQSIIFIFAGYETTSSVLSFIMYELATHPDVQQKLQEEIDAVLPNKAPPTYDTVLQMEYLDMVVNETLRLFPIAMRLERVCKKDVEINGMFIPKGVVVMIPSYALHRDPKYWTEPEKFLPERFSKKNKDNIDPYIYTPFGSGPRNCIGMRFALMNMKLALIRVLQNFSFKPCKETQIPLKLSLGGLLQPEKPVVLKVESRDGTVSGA
Data set [3] has as its target Potassium voltage-gated channel subfamily KQT member 2 (Homo sapiens, UniProt O43526). Briefly: Inhibition of Kv7.2 in human HEK293 cells incubated for 1 hr by thallium flux assay. It is filed as cell-based. The method, boiled down:
(§1)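 HEK-293 cells stably expressing KCNQ2 or hERG were plated overnight, then loaded with Thallos AM dye for 1 h at 22 °C. Compounds (10-point, 3-fold dilutions) were added for 5 min, then Tl₂SO₄/K-gluconate stimulus, read at 1 Hz. F/F0 was vehicle-subtracted and initial slopes fit to a four-parameter logistic. Triplicate wells; mean of three independent experiments.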

The target in data set [4] is Voltage-gated potassium channel, KQT; KCNQ2(Kv7.2)/KCNQ3(Kv7.3) (Homo sapiens) (UniProt O43526+O43525). Put plainly: Inhibition of Kv7.2/7.3 in human tsA201 cells assessed as effect on channel currents at -60 mV holding potential at 1.5 uM by whole cell patch clamp assay relative to control. It is filed as cell-based.
For data set [5], the target named is Voltage-gated inwardly rectifying potassium channel KCNH2 (Homo sapiens, UniProt Q12809). Put plainly: Inhibition of ERG in human HEK293 cells incubated for 1 hr by thallium flux assay. It is filed as cell-based. The essentials:
as §1

Data set [6] in a line: Kinetic solubility in […] % DMSO/water at 3.2 uM to 100 uM incubated for 18 hrs by spectrometry. The settings on record: for solubility kinetic at 18 h: […] DMSO/water, read-out: Kinetic_solubility. It is filed as physicochemical.
Data set [7] addresses Adrenergic receptor alpha-1 (Homo sapiens) (UniProt P35348+P25100+P35368). Briefly: Binding affinity to alpha1 adrenergic receptor (unknown origin) at 10 uM relative to control. It is filed as protein assay.
Data set [8] concerns HEK293. Briefly: Cytotoxicity against human HEK293 cells assessed as reduction in cell viability incubated for 18 hrs by celltiter-glo assay. The settings on record: hek293, 18 h.
The test system of data set [9] is HepG2. Briefly: Cytotoxicity against human HepG2 cells assessed as reduction in cell viability incubated for 18 hrs by celltiter-glo assay. Particulars: hepg2, 18 h.
The target of data set [10] is T2, D(3) dopamine receptor (Homo sapiens, UniProt P35462). Put plainly: Inhibition of D3 receptor (unknown origin).
T2 sequence (P35462 whole entry): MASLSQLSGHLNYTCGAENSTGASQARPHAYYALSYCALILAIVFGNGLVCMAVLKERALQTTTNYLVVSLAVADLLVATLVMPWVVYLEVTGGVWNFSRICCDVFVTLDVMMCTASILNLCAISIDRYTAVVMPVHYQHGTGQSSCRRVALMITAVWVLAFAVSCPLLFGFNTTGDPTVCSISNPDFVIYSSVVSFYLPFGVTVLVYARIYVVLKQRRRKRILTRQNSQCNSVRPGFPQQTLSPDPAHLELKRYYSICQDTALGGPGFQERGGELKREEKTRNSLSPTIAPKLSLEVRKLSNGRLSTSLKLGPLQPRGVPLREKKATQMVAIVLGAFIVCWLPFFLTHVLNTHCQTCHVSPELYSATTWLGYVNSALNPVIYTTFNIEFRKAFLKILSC
Data set [11] addresses T2, D(3) dopamine receptor. Put plainly: Binding affinity to D3 receptor (unknown origin) at 10 uM relative to control.
Data set [12] is described as follows: Metabolic stability in human liver microsomes assessed as percent remaining […] incubated for 1 hr by LC/MS analysis. It is filed as ADME, Microsome. The method, boiled down:
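Compound at 10 μM final (from 1 mM DMSO stock) pre-incubated 5 min at 37 °C with NADPH regenerating system in phosphate buffer pH 7.4. Started with human liver microsomes (0.5 mg/mL protein). After 1 h, triplicate aliquots quenched in cold acetonitrile with internal standard. Percent remaining by LC-MS/MS peak-area ratio to internal standard.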

Data set [13] addresses T1, CYP3A4. Briefly: Inhibition of CYP3A4 (unknown origin) at 10 uM using DBOMF as substrate measured for each min for 6 mins by fluorescence based assay relative to control. It is filed as ADME. The settings on record: probe DBOMF. The essentials:
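Vivid CYP3A4 Green assay in PBS pH 7.2 with NADP+ regeneration system. Final levels: 5 nM CYP3A4, 2 μM DBOMF substrate, 100 μM NADP+, 10 μM compound. Fluorescence (ex 490/em 520 nm) read every minute for 6 min, four wells per compound.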

The target in data set [14] is T3, Alpha-1A adrenergic receptor (Homo sapiens) (UniProt P35348).
T3 sequence (whole entry): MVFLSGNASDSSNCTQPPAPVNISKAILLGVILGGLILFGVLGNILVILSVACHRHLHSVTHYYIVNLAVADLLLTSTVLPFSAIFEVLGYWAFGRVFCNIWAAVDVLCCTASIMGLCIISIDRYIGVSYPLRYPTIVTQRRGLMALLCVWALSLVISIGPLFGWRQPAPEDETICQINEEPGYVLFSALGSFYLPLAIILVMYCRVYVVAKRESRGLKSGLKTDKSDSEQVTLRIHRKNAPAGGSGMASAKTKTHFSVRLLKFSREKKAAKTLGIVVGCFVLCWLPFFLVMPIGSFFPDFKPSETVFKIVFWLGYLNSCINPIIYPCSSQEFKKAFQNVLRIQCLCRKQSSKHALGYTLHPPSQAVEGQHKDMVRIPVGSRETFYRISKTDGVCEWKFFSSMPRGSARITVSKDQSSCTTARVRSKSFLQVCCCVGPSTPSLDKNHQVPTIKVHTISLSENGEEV
Briefly: Binding affinity to alpha1A adrenergic receptor (unknown origin) at 10 uM relative to control.

Data set [15] concerns the target T4, Alpha-1A adrenergic receptor (Homo sapiens, UniProt P35348).
T4 sequence (P35348 whole entry): T3 sequence (whole entry)
Briefly: Inhibition of alpha1A adrenergic receptor (unknown origin).

≈ marks a conversion by molar mass, not a printed value.

Sequence of Potassium voltage-gated channel subfamily KQT member 2 (O43526 whole entry): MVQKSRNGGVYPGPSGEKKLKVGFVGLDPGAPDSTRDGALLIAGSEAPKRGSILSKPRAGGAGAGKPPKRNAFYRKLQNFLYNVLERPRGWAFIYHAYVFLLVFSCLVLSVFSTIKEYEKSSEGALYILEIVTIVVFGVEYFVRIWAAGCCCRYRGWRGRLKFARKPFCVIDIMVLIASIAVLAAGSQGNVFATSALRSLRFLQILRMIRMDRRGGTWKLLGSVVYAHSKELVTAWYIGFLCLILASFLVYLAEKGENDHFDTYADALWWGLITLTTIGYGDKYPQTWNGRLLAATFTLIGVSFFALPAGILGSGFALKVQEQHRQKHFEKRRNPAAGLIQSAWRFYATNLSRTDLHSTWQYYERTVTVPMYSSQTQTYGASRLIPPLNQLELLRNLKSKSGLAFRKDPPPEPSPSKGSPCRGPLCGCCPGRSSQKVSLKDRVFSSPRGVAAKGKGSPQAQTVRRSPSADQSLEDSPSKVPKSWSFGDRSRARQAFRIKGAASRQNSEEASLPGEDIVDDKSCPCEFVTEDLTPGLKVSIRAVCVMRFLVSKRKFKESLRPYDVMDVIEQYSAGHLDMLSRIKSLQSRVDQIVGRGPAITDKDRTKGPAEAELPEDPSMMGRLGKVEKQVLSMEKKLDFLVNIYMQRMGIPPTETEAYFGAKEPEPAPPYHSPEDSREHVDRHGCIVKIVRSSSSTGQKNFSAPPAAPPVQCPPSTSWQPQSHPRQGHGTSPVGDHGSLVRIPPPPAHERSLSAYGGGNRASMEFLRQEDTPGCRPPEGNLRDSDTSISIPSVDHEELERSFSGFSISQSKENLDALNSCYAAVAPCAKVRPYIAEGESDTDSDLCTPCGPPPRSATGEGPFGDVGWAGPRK
Sequence of Voltage-gated inwardly rectifying potassium channel KCNH2 (Q12809 whole entry): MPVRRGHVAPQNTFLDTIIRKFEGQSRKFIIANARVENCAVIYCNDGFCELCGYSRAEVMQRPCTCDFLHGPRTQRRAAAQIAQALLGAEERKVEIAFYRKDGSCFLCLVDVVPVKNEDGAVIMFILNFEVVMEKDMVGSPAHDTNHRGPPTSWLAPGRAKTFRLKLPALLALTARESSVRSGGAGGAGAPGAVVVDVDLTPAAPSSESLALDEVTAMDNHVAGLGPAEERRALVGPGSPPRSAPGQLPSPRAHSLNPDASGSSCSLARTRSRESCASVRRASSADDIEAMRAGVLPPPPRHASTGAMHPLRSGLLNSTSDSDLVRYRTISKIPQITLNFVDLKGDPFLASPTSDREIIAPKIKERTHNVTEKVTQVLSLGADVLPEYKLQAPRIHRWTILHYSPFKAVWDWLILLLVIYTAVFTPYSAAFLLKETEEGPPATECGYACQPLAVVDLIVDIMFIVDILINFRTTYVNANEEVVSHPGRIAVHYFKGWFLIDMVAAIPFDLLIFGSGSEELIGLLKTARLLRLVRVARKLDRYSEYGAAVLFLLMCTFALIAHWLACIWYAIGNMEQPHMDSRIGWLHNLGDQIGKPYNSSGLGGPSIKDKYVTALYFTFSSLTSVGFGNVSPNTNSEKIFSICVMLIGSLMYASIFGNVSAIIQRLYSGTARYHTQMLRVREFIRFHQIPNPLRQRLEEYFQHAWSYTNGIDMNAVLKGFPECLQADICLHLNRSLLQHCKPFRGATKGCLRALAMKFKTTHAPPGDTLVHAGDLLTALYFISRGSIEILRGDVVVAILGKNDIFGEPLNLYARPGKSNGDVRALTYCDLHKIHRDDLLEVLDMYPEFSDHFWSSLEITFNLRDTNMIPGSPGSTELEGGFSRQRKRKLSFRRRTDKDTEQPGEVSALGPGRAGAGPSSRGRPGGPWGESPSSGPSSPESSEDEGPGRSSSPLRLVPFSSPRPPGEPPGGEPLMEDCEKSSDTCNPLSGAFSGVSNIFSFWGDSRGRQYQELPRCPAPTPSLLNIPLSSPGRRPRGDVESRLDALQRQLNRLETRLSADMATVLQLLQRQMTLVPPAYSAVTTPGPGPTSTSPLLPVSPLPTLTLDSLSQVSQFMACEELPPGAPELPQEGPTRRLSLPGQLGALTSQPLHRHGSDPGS
Sequence of Adrenergic receptor alpha-1 (Homo sapiens) (P25100 whole entry, looked up, one chain of several): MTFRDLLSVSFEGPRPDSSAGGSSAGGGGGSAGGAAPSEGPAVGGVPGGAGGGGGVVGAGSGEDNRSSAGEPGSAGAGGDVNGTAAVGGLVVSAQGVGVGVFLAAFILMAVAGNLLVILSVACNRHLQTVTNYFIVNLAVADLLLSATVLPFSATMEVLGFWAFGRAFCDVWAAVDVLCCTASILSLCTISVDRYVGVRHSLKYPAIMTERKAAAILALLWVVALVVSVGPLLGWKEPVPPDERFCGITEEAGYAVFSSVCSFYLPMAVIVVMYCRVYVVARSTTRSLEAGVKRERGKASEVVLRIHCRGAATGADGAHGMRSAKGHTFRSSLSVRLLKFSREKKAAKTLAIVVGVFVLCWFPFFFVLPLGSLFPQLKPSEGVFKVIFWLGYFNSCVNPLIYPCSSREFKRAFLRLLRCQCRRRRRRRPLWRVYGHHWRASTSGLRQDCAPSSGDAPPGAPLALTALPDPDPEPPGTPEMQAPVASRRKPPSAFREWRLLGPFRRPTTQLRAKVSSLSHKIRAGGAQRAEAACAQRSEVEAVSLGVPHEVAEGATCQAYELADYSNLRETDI
Sequence of Adrenergic receptor alpha-1 (Homo sapiens) (P35368 whole entry, looked up, one chain of several): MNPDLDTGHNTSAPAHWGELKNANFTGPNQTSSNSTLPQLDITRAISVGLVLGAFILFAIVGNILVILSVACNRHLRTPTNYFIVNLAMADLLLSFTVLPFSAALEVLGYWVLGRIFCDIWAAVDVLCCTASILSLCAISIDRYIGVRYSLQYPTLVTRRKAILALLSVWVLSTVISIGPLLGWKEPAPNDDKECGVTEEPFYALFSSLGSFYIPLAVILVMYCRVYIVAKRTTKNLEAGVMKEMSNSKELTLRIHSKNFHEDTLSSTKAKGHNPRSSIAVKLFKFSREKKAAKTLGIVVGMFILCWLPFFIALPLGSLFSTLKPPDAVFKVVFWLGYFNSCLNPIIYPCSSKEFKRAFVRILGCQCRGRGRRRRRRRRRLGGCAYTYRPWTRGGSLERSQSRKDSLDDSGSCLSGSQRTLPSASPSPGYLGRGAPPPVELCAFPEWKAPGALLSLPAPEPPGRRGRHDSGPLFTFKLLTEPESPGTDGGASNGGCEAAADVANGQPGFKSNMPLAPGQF

On to `O=C1c2ccccc2C(Cc2c(F)cncc2F)(Cc2c(F)cncc2F)c2ccccc21`, for which the remaining at 24 h, 300 µM in data set [1] was more than 99%. Besides, the inhibition at 0.1 h, 50 µM in [2] was 97%. Also, the IC50 in data set [3] is 0.2 µM. In addition, the inhibition in data set [4] is 65%.
In [2], `O=C1c2ccccc2C(Cc2ccnc(C(F)(F)F)c2)(Cc2ccnc(C(F)(F)F)c2)c2ccccc21` showed an inhibition at 0.1 h, 50 µM of 95%. The figures for the IC50 result in data set [5] and in data set [3] were “Not Active” and 5.6 µM, respectively. The inhibition in data set [4] was found to be 6%.
Consider `O=C1c2ccccc2C(Cc2ccnnc2)(Cc2c(F)cncc2F)c2ccccc21`, for which the remaining at 24 h, 300 µM in [1] is more than 99%. The Kinetic_solubility in data set [6] (buffer, 18 h, 3.2 µM) stood at 27 µM. Further, the Activity in [7] and in data set [11] was more than 30% throughout. Further, the CC50 in data set [8] and in data set [9] was more than 150 µM each time. In [10], this compound came in with a Ki of more than 10 µM. In addition, it took 0.16 µM to reach half-maximal inhibition in data set [3] (IC50). Further, the inhibition in [4] stood at 73%. In addition, in data set [12], the Stability worked out at 84%. The inhibition at 0.1 h, 10 µM in [13] worked out at 90%.
For the compound `O=C1c2ccccc2C(Cc2ccnnc2)(Cc2ccnnc2)c2ccccc21`, the inhibition at 0.1 h, 50 µM in [2] was 28%. The results for the IC50 result in data set [5] and in data set [3] were “Not Active” and 10 µM, respectively. The inhibition in data set [4] is 12%.
On to `O=C1c2ccccc2C(Cc2ccnc(F)c2)(Cc2ccnc(F)c2)c2ccccc21`, for which the Stability in [1] (buffer, 24 h, 300 µM) is reported as 83%; in data set [12], 97%. Further, the solubility kinetic at 18 h in data set [6] came out at 27 µM (≈ 11.1 µg/mL). Also, the Activity in data set [14] and in data set [7] was more than 30% in each case. In addition, the inhibition at 0.1 h, 50 µM in data set [2] turned out to be 82%. The CC50 is 77 µM in data set [8] and 132 µM in [9]. In data set [15], the Ki fell in the range of 1.1 to 3.1 µM. Also, the IC50 in data set [3] was found to be 0.048 µM. The inhibition in [4] stood at 31%. The compound also yielded an inhibition at 0.1 h, 10 µM in [13] of 79%.
In turn, `Cc1cc(CC2(Cc3ccnc(C)c3)c3ccccc3C(=O)c3ccccc32)ccn1` returned an inhibition at 0.1 h, 50 µM in data set [2] of 92%. The IC50 result is “Not Active” in [5] and 0.54 µM in [3]. In data set [4], the inhibition came to 33%.
Regarding `O=C1c2ccccc2C(Cc2ccncc2)(Cc2ccncc2)c2ccccc21`, the solubility kinetic at 18 h in data set [6] turned out to be 27 µM (≈ 10.2 µg/mL). The IC50 in data set [3] is 0.055 µM. Further, the inhibition in data set [4] turned out to be 81%.

For the origin of these results see ChEMBL document CHEMBL4406884, “An anthrone-based Kv7.2/7.3 channel blocker with improved properties for the investigation of psychiatric and neurodegenerative disorders” (Bioorg Med Chem Lett, 2019).
